{"data": "Measured values gathered from unrelated publications", "CDK8": "Cyclin-dependent kinase 8 (CDK8, Homo sapiens, UniProt P49336)", "CDK8 with cyclin C": "Cyclin-dependent kinase 8, with cyclin C (CDK8, Homo sapiens, UniProt P49336)", "note": "Lines come from different studies, so protocols differ."}
{"SMILES": "CC(C)CC(=O)N1CCc2nc(-c3ccc(Br)cc3)nc(N(C)Cc3ccccc3)c2C1", "target": "CDK8", "test": "cell-free assay, competition with immobilised ligand", "conditions": "0.1 µM", "quantity": "remaining binding", "value": "82%"}
{"SMILES": "O=C(Nc1cnn(-c2csc(C(=O)NC3COC3)c2)c1)Nc1c(F)cccc1Cl", "target": "CDK8 with cyclin C", "test": "enzyme activity, inhibitor", "conditions": "5 µM", "quantity": "remaining activity", "value": "99%"}
{"SMILES": "CC(C)(C)c1nc(-c2cccc(NS(=O)(=O)c3c(F)cccc3F)c2F)c(-c2ccnc(N)n2)s1", "target": "CDK8 with cyclin C", "test": "enzyme activity, inhibitor, radiometric", "conditions": "1 µM", "quantity": "remaining activity", "value": "109%"}
{"SMILES": "Cn1c2c(c3ccc(Cl)c(Cl)c31)C(C#N)C1(CCCCC1)NC2=O (racemic)", "target": "CDK8", "test": "thermal stability, DSF", "conditions": "10 µM", "quantity": "ΔTm", "value": "0.4 °C"}
{"SMILES": "CS(=O)(=O)N1CCCC(NC(=O)[C@H](CCC2CCCCC2)NC(=O)c2ccc(CNC(=O)c3cnc4ccccn34)cc2)C1 (stereo partly shown)", "target": "CDK8", "test": "cell-free assay, competition with immobilised ligand", "conditions": "0.1 µM", "quantity": "remaining binding", "value": "42%"}
{"SMILES": "Cn1c2c(Cl)c(Cl)ccc2c2cn[nH]c(=O)c21", "target": "CDK8", "test": "thermal stability, DSF", "conditions": "10 µM", "quantity": "ΔTm", "value": "1 °C"}
{"SMILES": "C[C@H](c1ccnc(Nc2nc3ccc(-c4cc(N(C)C)ncn4)cc3[nH]2)c1)N1CCN(C(=O)CC(F)(F)F)CC1", "target": "CDK8", "test": "cell-free assay, competition with immobilised ligand", "conditions": "0.1 µM", "quantity": "remaining binding", "value": "96%"}
{"SMILES": "CCOc1cc(-c2nncn2C)ccc1Nc1ncc2cc(C)nc(NCC(C)(C)C)c2n1", "target": "CDK8 with cyclin C", "test": "cell-free assay, TR-FRET", "conditions": "1 µM", "quantity": "inhibition", "value": "≤ 15%"}
{"SMILES": "O=C(Nc1cnn(-c2csc(C(=O)NC3COC3)c2)c1)Nc1ccccc1Cl", "target": "CDK8 with cyclin C", "test": "enzyme activity, inhibitor", "conditions": "5 µM", "quantity": "remaining activity", "value": "101%"}
{"SMILES": "Cn1c2c(c3ccccc31)C(C#N)C(C)(C)NC2=O (stereo not shown)", "target": "CDK8", "test": "thermal stability, DSF", "conditions": "10 µM", "quantity": "ΔTm", "value": "0.8 °C"}
{"SMILES": "CN1CCN(C(=O)c2ccc3cc(CCNc4ccnc5ccc(C#N)cc45)ccc3c2)CC1", "target": "CDK8 with cyclin C", "test": "binding, TR-FRET", "quantity": "kon", "value": "878000 M⁻¹ s⁻¹"}
{"SMILES": "O=C(N1CCS(=O)(=O)CC1)N1C[C@H](c2ccc(OC(F)(F)F)cc2)C[C@H](c2nc(C3CC3)no2)C1", "target": "CDK8", "test": "cell-free assay, competition with immobilised ligand", "conditions": "1 µM", "quantity": "remaining binding", "value": "100%"}
{"SMILES": "CN1CCC2(CC1)NC(=O)c1c(c3ccc(Cl)c(Cl)c3n1C)C2C#N (racemic)", "target": "CDK8", "test": "thermal stability, DSF", "conditions": "10 µM", "quantity": "ΔTm", "value": "1.8 °C"}
